Data from ChEMBL document CHEMBL1138395, “Adamantane sulfone and sulfonamide 11-beta-HSD1 Inhibitors” (Bioorg Med Chem Lett, 2007).

Experiments:
[1] = target: 11-beta-hydroxysteroid dehydrogenase 1 (Mus musculus, UniProt P50172); assay: Inhibition of mouse HSD1 assessed as interconversion of cortisone to cortisol
How it was run: (§1)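 Enzyme inhibition measured as blocking the interconversion between cortisone and cortisol by mouse HSD1 (reported as Ki) or mouse HSD2 (reported as IC50); values are means of at least two experiments.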

[2] = target: T1, 11-beta-hydroxysteroid dehydrogenase type 2 (Mus musculus, UniProt P51661); assay: Inhibition of mouse HSD2 assessed as interconversion of cortisone to cortisol; how it was run: as §1
T1 sequence (P51661 whole entry): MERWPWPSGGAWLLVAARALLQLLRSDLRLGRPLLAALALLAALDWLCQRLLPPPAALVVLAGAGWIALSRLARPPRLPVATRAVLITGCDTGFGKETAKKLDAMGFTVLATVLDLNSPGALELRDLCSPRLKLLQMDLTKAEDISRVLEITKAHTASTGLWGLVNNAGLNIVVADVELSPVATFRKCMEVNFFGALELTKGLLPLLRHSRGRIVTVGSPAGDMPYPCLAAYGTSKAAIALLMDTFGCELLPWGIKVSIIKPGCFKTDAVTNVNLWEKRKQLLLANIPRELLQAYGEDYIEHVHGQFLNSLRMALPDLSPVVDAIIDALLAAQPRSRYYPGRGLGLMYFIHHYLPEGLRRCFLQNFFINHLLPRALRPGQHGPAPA

[3] = Metabolic stability in mouse liver microsomes assessed as compound remaining after 30 mins; format: ADME, Microsome; conditions: read-out: Stability
How it was run: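 Test compound incubated with mouse liver microsomes for 30 min; percent of parent compound remaining afterward reported.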

[4] = target: T2, 11-beta-hydroxysteroid dehydrogenase 1 (Homo sapiens, UniProt P28845); assay: Inhibition of human HSD1 assessed as interconversion of cortisone to cortisol
[5] = target: T3, 11-beta-hydroxysteroid dehydrogenase type 2 (Homo sapiens, UniProt P80365); assay: Inhibition of human HSD2 assessed as interconversion of cortisone to cortisol
T3 sequence (P80365 whole entry): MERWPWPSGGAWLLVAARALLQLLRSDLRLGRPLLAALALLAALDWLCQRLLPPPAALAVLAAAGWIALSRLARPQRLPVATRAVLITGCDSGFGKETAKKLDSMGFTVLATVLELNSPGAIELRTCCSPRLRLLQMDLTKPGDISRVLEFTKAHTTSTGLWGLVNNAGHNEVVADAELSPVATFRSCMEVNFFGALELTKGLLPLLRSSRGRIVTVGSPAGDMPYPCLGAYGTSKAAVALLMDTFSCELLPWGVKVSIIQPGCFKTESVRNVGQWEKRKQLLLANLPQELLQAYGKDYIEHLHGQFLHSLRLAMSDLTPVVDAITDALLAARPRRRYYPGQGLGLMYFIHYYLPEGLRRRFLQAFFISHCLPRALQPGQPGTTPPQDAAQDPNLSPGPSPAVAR

[6] = target: T2, 11-beta-hydroxysteroid dehydrogenase 1; assay: Inhibition of human HSD1 expressed in HEK cells; format: cell-based, HEK293

Chain of 11-beta-hydroxysteroid dehydrogenase 1 (Mus musculus, UniProt P50172) (P50172 whole entry): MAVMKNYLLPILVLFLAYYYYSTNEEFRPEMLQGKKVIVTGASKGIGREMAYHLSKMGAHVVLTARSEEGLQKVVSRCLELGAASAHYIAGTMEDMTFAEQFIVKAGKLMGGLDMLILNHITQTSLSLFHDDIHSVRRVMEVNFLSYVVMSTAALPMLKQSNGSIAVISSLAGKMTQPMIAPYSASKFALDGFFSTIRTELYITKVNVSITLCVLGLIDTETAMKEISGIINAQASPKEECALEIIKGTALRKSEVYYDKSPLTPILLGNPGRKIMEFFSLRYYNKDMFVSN
T2 sequence (P28845 whole entry): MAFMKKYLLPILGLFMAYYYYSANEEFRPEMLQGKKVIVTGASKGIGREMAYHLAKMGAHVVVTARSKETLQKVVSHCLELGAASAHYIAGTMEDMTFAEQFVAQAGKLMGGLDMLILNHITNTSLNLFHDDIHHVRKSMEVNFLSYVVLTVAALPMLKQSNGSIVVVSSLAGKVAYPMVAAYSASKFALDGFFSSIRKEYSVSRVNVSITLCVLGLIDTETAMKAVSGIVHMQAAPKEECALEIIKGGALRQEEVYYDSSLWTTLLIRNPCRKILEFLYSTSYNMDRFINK

Row | SMILES | Ki [1] [µM] | IC50 [2] [µM] | remaining at 0.5 h [3] [%] | Ki [4] [µM] | IC50 [5] [µM] | IC50 [6] [µM]
1 | CC(C)(Oc1cccc(Cl)c1)C(=O)N[C@H]1C2CC3CC1C[C@](S(C)(=O)=O)(C3)C2 | 0.01 | > 100 | 7 |  |  | 
2 | CC(C)(Oc1ccccc1C(F)(F)F)C(=O)N[C@H]1C2CC3CC1C[C@](S(C)(=O)=O)(C3)C2 | 0.003 | > 100 |  | 0.007 | > 100 | 0.12
3 | CC(=O)NS(=O)(=O)[C@]12CC3CC(C1)[C@@H](NC(=O)C(C)(C)Oc1ccc(Cl)cc1)C(C3)C2 | 0.11 |  |  | 0.17 |  | 
4 | CC(C)(C(=O)N[C@H]1C2CC3CC1C[C@](S(N)(=O)=O)(C3)C2)c1ccccc1 | 0.21 | > 100 |  | 0.008 | > 100 | 0.42
5 | CN(C)S(=O)(=O)[C@]12CC3CC(C1)[C@@H](NC(=O)C(C)(C)Oc1ccc(Cl)cc1)C(C3)C2 | 0.021 | 100 | < 1 |  |  | 
6 | CC(C)(Oc1ccccc1)C(=O)N[C@H]1C2CC3CC1C[C@](S(N)(=O)=O)(C3)C2 | 0.013 | > 100 | 62 |  |  | 
7 | CC(C)(Oc1ccc(Cl)cc1F)C(=O)N[C@H]1C2CC3CC1C[C@](S(C)(=O)=O)(C3)C2 | 0.008 | > 100 | 63 |  |  | 
8 | CC(C)(Oc1ccc(Cl)cc1)C(=O)N[C@H]1C2CC3CC1C[C@](S(C)(=O)=O)(C3)C2 | 0.008 | > 100 | 70 |  |  | 
9 | CC(C)(Oc1ccc(F)cc1Cl)C(=O)N[C@H]1C2CC3CC1C[C@](S(=O)(=O)CC(N)=O)(C3)C2 | 0.004 | > 100 | 59 | 0.008 | 3.3 | 0.3
10 | COc1cc(F)ccc1OC(C)(C)C(=O)N[C@H]1C2CC3CC1C[C@](S(C)(=O)=O)(C3)C2 | 0.007 | > 100 |  | 0.02 | > 100 | 0.69
11 | CC(C)(Oc1ccccc1Cl)C(=O)N[C@H]1C2CC3CC1C[C@](S(C)(=O)=O)(C3)C2 | 0.002 | > 100 |  | 0.005 | 5.4 | 0.12
